The sample as a whole holds a higher share of hits than the screen did.
S1P3 antagonist – S1P3 (human) receptor antagonism; inhibition, % at 4.98 µM; 170,000 tested, 0.27% active; Q99500; CHO S1P3 NFAT-BLA reporter, FRET fluorescence, antagonist mode;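 active means inhibition above the plate cutoff, the mean inhibition of test wells on that plate plus 3 SD, cut at about 28% in these data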;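 further: cells challenged with S1P at its EC80 of 0.8 µM; blue over green emission ratio from cleaved BLA substrate after 4 h stimulation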
Target sequence (Q99500 whole entry, looked up): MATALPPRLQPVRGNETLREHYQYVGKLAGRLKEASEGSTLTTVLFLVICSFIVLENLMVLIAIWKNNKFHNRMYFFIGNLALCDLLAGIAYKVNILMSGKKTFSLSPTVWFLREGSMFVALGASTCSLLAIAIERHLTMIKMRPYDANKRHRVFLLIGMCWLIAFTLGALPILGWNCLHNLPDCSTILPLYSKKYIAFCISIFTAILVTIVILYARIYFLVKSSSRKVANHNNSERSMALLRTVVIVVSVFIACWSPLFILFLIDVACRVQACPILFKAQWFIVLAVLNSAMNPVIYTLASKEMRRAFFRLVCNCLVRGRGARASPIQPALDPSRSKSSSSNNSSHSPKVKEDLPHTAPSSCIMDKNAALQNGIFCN
L major viab – reduces viability of Leishmania major promastigotes | resazurin fluorescence viability | inhibition, % at 10 µM | 200,000 tested, 9% active; in the data active means inhibition above about 50%;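 further: promastigotes grown with compound for 44 hours at 28 °C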
S1P4 antag – blocks the human S1P4 receptor; O95977; AID 1510; 220,000 tested, 0.26% active; inhibition, % at 4.98 µM; S1P4-expressing cells, antagonist mode, reporter read-out; in the data active means inhibition above about 29%
Mdm2 ligase inh – blocks human Mdm2 ubiquitin ligase activity; 210,000 tested, 0.11% active; cell-based MDM2 ubiquitination luciferase reporter, 2 h; 0 = plate control, 100 = twice control, blank-subtracted; signal enhancement, % at 5 µM; Q00987;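 active means signal enhancement of 30% or more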;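 further: luminescence tracks abundance of the self-degrading MDM2-luciferase fusion protein; higher signal means inhibition of MDM2 E3 ligase activity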
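Timing – 2 h compound exposure at 37 °C · Assay system – mammalian cells stably expressing self-ubiquitinating, self-degrading MDM2 E3–luciferase fusion · Amount – 2000 cells seeded into each well · Measure – % luminescence enhancement versus blank-corrected plate control mean · Measured by – SteadyLite luminescence, 15 min reagent step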
S1P4 agonist – human S1P4 receptor agonism. 220,000 tested, 0.35% active. activation, % at 4.98 µM. O95977. S1P4-expressing cell line, agonist reporter assay; in the data active means activation above about 11%
Numbers stand for hits; i = inactive; nt = not tested or not shown.

SMILES	S1P3 antagonist	L major viab	S1P4 antag	Mdm2 ligase inh	S1P4 agonist
O=C(NN=C(Cc1ccccc1)Cc1ccccc1)c1ccccc1O	i	61.1	i	i	i
O=C(c1ccc(CS(=O)(=O)c2ccc(Br)cc2)o1)N1CCN(C2CCCCC2)CC1	i	99	i	i	i
CCOC(=O)c1[nH]ncc1CN1CCN(Cc2ccccc2)C(CCO)C1 (stereo unspecified)	i	i	i	i	i
COc1cccc(-c2nc(NC(C)C)c3ccccc3n2)c1O	nt	56.4	i	i	i
Cc1cc(C(=O)COC(=O)Cn2cnc3c2c(=O)n(C)c(=O)n3C)c(C)n1C	i	i	i	i	i
Cc1ccc2nc(N/N=C/c3ccccc3C#N)nc(-c3ccccc3)c2c1	nt	62	i	i	i
CC1CCCN(Cc2cnc(Cl)s2)C1 (stereo unspecified)	nt	i	i	i	i
O=C1c2ccccc2C2(c3ccc(F)cc3)NCCN12 (stereo unspecified)	i	57.6	i	i	i
Cc1ccc(NC(=S)Nc2ccccn2)c(C)c1	i	nt	i	i	i
CCOC(=O)C(C(=O)OCC)c1cc(Br)c2noc3c2c1C(=O)c1ccccc1-3	nt	100.4	i	i	i
O=c1c2cn[nH]c2[nH]c(=S)n1-c1ccccc1F	i	i	i	i	i
CC(=O)N1CCC2(CC1)CC(=O)c1cc(OCC(=O)N3CCOCC3)ccc1O2	i	i	i	i	i
CCOC(=O)Cn1c(=O)oc2cc(S(=O)(=O)N3CCn4c3nc3ccccc34)ccc21	nt	i	i	i	i
CCCCn1c(SCC(=O)N2CCOCC2)nnc1-c1cccs1	i	i	i	i	i
Cc1cc(C(=O)COC(=O)c2ccc(N)c([N+](=O)[O-])c2)c(C)n1-c1ccc2c(c1)OCO2	i	71.2	i	i	i
NC(=O)c1ccc(NC(=O)COC(=O)/C=C/c2cn(-c3ccccc3)nc2-c2cccnc2)cc1	i	51	i	i	i
O=C(CCN1CCOCC1)c1ccc(Cl)cc1	i	71.7	i	i	i
O=C(NNc1c2ccccc2nc2ccccc12)c1ccc(O)cc1O	nt	99.3	i	i	i
Cc1ccc(C2(CCNS(=O)(=O)c3ccc(C)cc3)CCOC(C(C)C)C2)cc1 (stereo unspecified)	i	63.5	i	i	i
COc1ccc(C)cc1-n1nnnc1SCc1nc2ccccc2s1	i	83	i	i	i
CN(C(=O)COC(=O)C1CCN(S(=O)(=O)c2cccs2)CC1)c1ccccc1	i	i	i	nt	i
Cc1cnc(NS(=O)(=O)c2ccccc2)c(Br)c1	i	nt	i	i	i
CC1CN(S(=O)(=O)c2ccc(NC(=O)c3cc(-c4ccccc4O)n[nH]3)cc2)CC(C)O1 (stereo unspecified)	i	100	i	i	i
Cc1ccc(S(=O)(=O)N(C)c2ccc(OCC(=O)Nc3nc4ccccc4s3)cc2)cc1	i	98	i	i	i
O=C(c1ccccn1)c1cc2ccccc2n1S(=O)(=O)c1ccccc1	i	i	i	i	i
SMILES	S1P3 antagonist	L major viab	S1P4 antag	Mdm2 ligase inh	S1P4 agonist
O=C(NCc1cccnc1)c1csc2c1CCCC2	i	52	i	i	i
COc1ccc(OCC(O)Cn2c(=N)n(CCN3CCCCC3)c3ccccc32)cc1 (stereo unspecified)	i	100.1	i	i	i
COc1ccc(N=c2oc3cc(O)ccc3cc2C(=O)Nc2ccccn2)cc1OC	i	i	i	i	i
CC1=NN(c2ccc(Cl)cc2)C(=O)/C1=C\c1cccn1-c1ccc(S(N)(=O)=O)cc1	i	50	i	i	i
CCC(C)C(NC(=O)C1CCC(C)CC1)C(=O)NC1CCN(Cc2ccccc2)CC1 (stereo unspecified)	i	i	i	i	i
CCN(Cc1cc2cccc(C)c2[nH]c1=O)C(=O)c1ccccc1OC	i	nt	nt	nt	nt
CS(=O)(=O)N(CC(=O)NC1CCCC1)C1CCCCC1	i	i	i	i	i
COc1cccc(CC(=O)N[C@@H](CCSC)c2nc3ccccc3[nH]2)c1	i	i	i	i	i
C/C(=C\c1ccccc1)CN1CCC(C(=O)N2CCC(C)CC2)CC1	nt	93	i	nt	i
O=C(Nc1nc(-c2ccccc2)cs1)C1CCCCN1S(=O)(=O)c1ccc(Cl)cc1 (stereo unspecified)	nt	100	i	i	i
Cc1cc([N+](=O)[O-])ccc1NC(=O)C(C)N1CCN(c2ccccn2)CC1 (stereo unspecified)	i	i	i	i	i
COc1cc(-c2[nH]ncc2CN2CCN(Cc3cccs3)CC2)cc(OC)c1OC	i	i	i	i	i
CC1(CC(=O)O)SC(=O)NC1=O (stereo unspecified)	i	i	i	i	i
